System: HEK-293T
Experiment: Multiplex assay against HEK293T
Format: toxicity, cell-based
Details: human
Outline: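 Live cells were stained at seeding with Hoechst33342, BioTracker Green Microtubule Cytoskeleton Dye, MitoTracker Red and Annexin V Alexa Fluor 680, then imaged on a CQ1 microscope at 37°C and 5% CO2 after compound addition. CellPathfinder machine-learning gating split cells into Hoechst high-intensity objects or normal cells. Normal cells were split into healthy, pyknosed or fragmented nuclei, and pyknosed cells into mitotic or apoptotic. Tubulin, mitochondrial-mass and membrane-permeability phenotypes are per cents of healthy-nucleus cells.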

[1] = 12 h, 1 µM, compound concentration 1 uM, replicate 1
[2] = 12 h, 1 µM, compound concentration 1 uM, replicate 2
[3] = 12 h, 10 µM, compound concentration 10 uM, replicate 1
[4] = 12 h, 10 µM, compound concentration 10 uM, replicate 2
[5] = 24 h, 1 µM, compound concentration 1 uM, replicate 1
[6] = 24 h, 1 µM, compound concentration 1 uM, replicate 2
[7] = 24 h, 10 µM, compound concentration 10 uM, replicate 1
[8] = 24 h, 10 µM, compound concentration 10 uM, replicate 2
[9] = 48 h, 1 µM, compound concentration 1 uM, replicate 1
[10] = 48 h, 1 µM, compound concentration 1 uM, replicate 2
[11] = 48 h, 10 µM, compound concentration 10 uM, replicate 1
[12] = 48 h, 10 µM, compound concentration 10 uM, replicate 2

`O=C(O)c1cc2ccccc2c(Cc2c(O)c(C(=O)O)cc3ccccc23)c1O` [PAMOIC ACID] was tested, and the “Population Apoptotic (%)” value [1] was 30%, the “Population Fragmented Nuclei (%)” value [1] was 9% and the “Population Healthy Nuclei (%)” value [1] was 77%. The “Population Hoechst High Intensity Objects (%)” value [1] was 7%, the “Population Membrane Permeable-Phenotype (%)” value [1] was 0% and the “Population Mitochondria Different-Phenotype (%)” value [1] was 38%. The “Population Mitotic Cells (%)” value [1] was 69%, the “Population Normal (%)” value [1] was 92% and the “Population Pyknosed Nuclei (%)” value [1] was 12%. For the same molecule, the “Population Tubulin-Different-Phenotype (%)” value [1] was 23%, the “Total Cell Count” value [1] was 432 and the “Population Apoptotic (%)” value [2] was 58%. For the same molecule, the “Population Fragmented Nuclei (%)” value [2] was 7%, the “Population Hoechst High Intensity Objects (%)” value [2] was 6% and the “Population Mitochondria Different-Phenotype (%)” value [2] was 60%. The “Population Mitotic Cells (%)” value [2] was 41%, the “Population Normal (%)” value [2] was 93% and the “Population Pyknosed Nuclei (%)” value [2] was 15%. The “Population Tubulin-Different-Phenotype (%)” value [2] was 21%, the “Total Cell Count” value [2] was 303 and the “Population Apoptotic (%)” value [3] was 34%. The “Population Fragmented Nuclei (%)” value [3] was 8%, the “Population Healthy Nuclei (%)” value [3] was 79% and the “Population Hoechst High Intensity Objects (%)” value [3] was 8%. The “Population Membrane Permeable-Phenotype (%)” value [3] was 0%, the “Population Mitochondria Different-Phenotype (%)” value [3] was 44% and the “Population Mitotic Cells (%)” value [3] was 65%. The “Population Normal (%)” value [3] was 91%, the “Population Pyknosed Nuclei (%)” value [3] was 12% and the “Population Tubulin-Different-Phenotype (%)” value [3] was 34%. For the same molecule, the “Total Cell Count” value [3] was 446, the “Population Apoptotic (%)” value [4] was 52% and the “Population Fragmented Nuclei (%)” value [4] was 4%. The “Population Healthy Nuclei (%)” value [4] was 81%, the “Population Mitochondria Different-Phenotype (%)” value [4] was 55% and the “Population Mitotic Cells (%)” value [4] was 47%. The “Population Pyknosed Nuclei (%)” value [4] was 13%, the “Population Tubulin-Different-Phenotype (%)” value [4] was 26% and the “Total Cell Count” value [4] was 275. For the same molecule, the “Population Apoptotic (%)” value [5] was 29%, the “Population Fragmented Nuclei (%)” value [5] was 8% and the “Population Healthy Nuclei (%)” value [5] was 78%. The “Population Hoechst High Intensity Objects (%)” value [5] was 6%, the “Population Membrane Permeable-Phenotype (%)” value [5] was 1% and the “Population Mitochondria Different-Phenotype (%)” value [5] was 22%. The “Population Mitotic Cells (%)” value [5] was 70%, the “Population Normal (%)” value [5] was 93% and the “Population Pyknosed Nuclei (%)” value [5] was 12%. For the same molecule, the “Population Tubulin-Different-Phenotype (%)” value [5] was 16%, the “Total Cell Count” value [5] was 559 and the “Population Apoptotic (%)” value [6] was 40%. For the same molecule, the “Population Fragmented Nuclei (%)” value [6] was 5%, the “Population Healthy Nuclei (%)” value [6] was 86% and the “Population Membrane Permeable-Phenotype (%)” value [6] was 0%. For the same molecule, the “Population Mitochondria Different-Phenotype (%)” value [6] was 39%, the “Population Mitotic Cells (%)” value [6] was 59% and the “Population Pyknosed Nuclei (%)” value [6] was 7%. The “Total Cell Count” value [6] was 378, the “Population Apoptotic (%)” value [7] was 29% and the “Population Fragmented Nuclei (%)” value [7] was 9%. The “Population Healthy Nuclei (%)” value [7] was 75%, the “Population Hoechst High Intensity Objects (%)” value [7] was 5% and the “Population Membrane Permeable-Phenotype (%)” value [7] was 0%. The “Population Mitochondria Different-Phenotype (%)” value [7] was 27%, the “Population Mitotic Cells (%)” value [7] was 70% and the “Population Normal (%)” value [7] was 94%. For the same molecule, the “Population Pyknosed Nuclei (%)” value [7] was 14%, the “Population Tubulin-Different-Phenotype (%)” value [7] was 22% and the “Total Cell Count” value [7] was 592. The “Population Apoptotic (%)” value [8] was 41%, the “Population Fragmented Nuclei (%)” value [8] was 5% and the “Population Healthy Nuclei (%)” value [8] was 79%. For the same molecule, the “Population Hoechst High Intensity Objects (%)” value [8] was 7%, the “Population Mitochondria Different-Phenotype (%)” value [8] was 43% and the “Population Mitotic Cells (%)” value [8] was 58%. For the same molecule, the “Population Normal (%)” value [8] was 92%, the “Population Pyknosed Nuclei (%)” value [8] was 15% and the “Population Tubulin-Different-Phenotype (%)” value [8] was 18%. For the same molecule, the “Total Cell Count” value [8] was 365, the “Population Apoptotic (%)” value [9] was 18% and the “Population Fragmented Nuclei (%)” value [9] was 11%. The “Population Healthy Nuclei (%)” value [9] was 81%, the “Population Hoechst High Intensity Objects (%)” value [9] was 2% and the “Population Membrane Permeable-Phenotype (%)” value [9] was 1%. The “Population Mitochondria Different-Phenotype (%)” value [9] was 13%, the “Population Mitotic Cells (%)” value [9] was 81% and the “Population Normal (%)” value [9] was 97%. For the same molecule, the “Population Pyknosed Nuclei (%)” value [9] was 7%, the “Population Tubulin-Different-Phenotype (%)” value [9] was 10% and the “Total Cell Count” value [9] was 998. The “Population Apoptotic (%)” value [10] was 48%, the “Population Fragmented Nuclei (%)” value [10] was 8% and the “Population Healthy Nuclei (%)” value [10] was 84%. For the same molecule, the “Population Hoechst High Intensity Objects (%)” value [10] was 7%, the “Population Membrane Permeable-Phenotype (%)” value [10] was 0% and the “Population Mitochondria Different-Phenotype (%)” value [10] was 27%. The “Population Mitotic Cells (%)” value [10] was 51%, the “Population Normal (%)” value [10] was 92% and the “Population Pyknosed Nuclei (%)” value [10] was 6%. For the same molecule, the “Population Tubulin-Different-Phenotype (%)” value [10] was 11%, the “Total Cell Count” value [10] was 494 and the “Population Apoptotic (%)” value [11] was 24%. The “Population Fragmented Nuclei (%)” value [11] was 13%, the “Population Healthy Nuclei (%)” value [11] was 79% and the “Population Hoechst High Intensity Objects (%)” value [11] was 3%. The “Population Membrane Permeable-Phenotype (%)” value [11] was 0%, the “Population Mitochondria Different-Phenotype (%)” value [11] was 18% and the “Population Mitotic Cells (%)” value [11] was 75%. For the same molecule, the “Population Normal (%)” value [11] was 96%, the “Population Pyknosed Nuclei (%)” value [11] was 7% and the “Population Tubulin-Different-Phenotype (%)” value [11] was 10%. The “Total Cell Count” value [11] was 879, the “Population Apoptotic (%)” value [12] was 36% and the “Population Fragmented Nuclei (%)” value [12] was 11%. The “Population Healthy Nuclei (%)” value [12] was 82%, the “Population Hoechst High Intensity Objects (%)” value [12] was 7% and the “Population Mitochondria Different-Phenotype (%)” value [12] was 27%. The “Population Mitotic Cells (%)” value [12] was 64%, the “Population Normal (%)” value [12] was 92% and the “Population Pyknosed Nuclei (%)” value [12] was 5%. The “Population Tubulin-Different-Phenotype (%)” value [12] was 12% and the “Total Cell Count” value [12] was 517.

— ChEMBL document CHEMBL5058577, “EUbOPEN Chemogenomics Library 2 (Multiplex)” (2022)
